Assay results published in the M2OR odorant receptor database.
Residue numbers refer to the chain shown, from its start.

How the values were obtained:
Conditions in all cases: stereoisomer not certain
OR52A5 (Homo sapiens) = target: T1, OR52A5 (Homo sapiens) (UniProt Q9H2C5)
T1 sequence (whole entry): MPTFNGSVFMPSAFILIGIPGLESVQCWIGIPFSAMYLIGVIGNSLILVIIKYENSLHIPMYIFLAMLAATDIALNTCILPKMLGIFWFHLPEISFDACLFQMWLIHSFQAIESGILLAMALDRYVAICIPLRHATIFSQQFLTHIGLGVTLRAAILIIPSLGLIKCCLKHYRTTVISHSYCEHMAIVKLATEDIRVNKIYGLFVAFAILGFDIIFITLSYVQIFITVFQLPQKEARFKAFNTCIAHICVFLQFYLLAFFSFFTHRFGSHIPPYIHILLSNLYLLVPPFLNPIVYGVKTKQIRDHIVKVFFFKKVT
Procedure, shortened: (§1)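 Each receptor–molecule pair is labelled responsive or non-responsive (inactive) according to whether the original authors judged the measured signal statistically different from baseline. The data were taken from the main text and supplementary material of published papers and checked for typos and inconsistencies. Assay methods differed by source, with transient luciferase assays in mammalian cell lines being common.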

OR52B2 (Homo sapiens) = target: T2, OR52B2 (Homo sapiens) (UniProt Q96RD2)
T2 sequence (whole entry): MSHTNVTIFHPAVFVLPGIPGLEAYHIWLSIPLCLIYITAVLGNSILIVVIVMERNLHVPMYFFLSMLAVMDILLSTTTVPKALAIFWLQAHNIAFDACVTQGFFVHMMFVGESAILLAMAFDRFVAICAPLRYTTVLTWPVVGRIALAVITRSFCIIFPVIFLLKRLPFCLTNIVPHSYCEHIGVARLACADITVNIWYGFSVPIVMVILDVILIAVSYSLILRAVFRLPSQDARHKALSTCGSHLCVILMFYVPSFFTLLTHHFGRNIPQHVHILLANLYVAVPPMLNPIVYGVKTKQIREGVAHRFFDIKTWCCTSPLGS
Procedure, shortened: as §1

OR52B4 (Homo sapiens) = target: T3, OR52B4 (Homo sapiens) (UniProt Q8NGK2)
T3 sequence (whole entry): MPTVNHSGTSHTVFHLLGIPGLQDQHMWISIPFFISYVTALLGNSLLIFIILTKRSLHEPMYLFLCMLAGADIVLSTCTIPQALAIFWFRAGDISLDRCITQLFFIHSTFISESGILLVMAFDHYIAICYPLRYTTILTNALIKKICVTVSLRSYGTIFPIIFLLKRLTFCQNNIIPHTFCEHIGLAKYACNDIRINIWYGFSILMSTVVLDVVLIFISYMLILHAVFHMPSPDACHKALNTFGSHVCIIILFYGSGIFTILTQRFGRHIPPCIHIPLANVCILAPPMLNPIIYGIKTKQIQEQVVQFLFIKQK
Procedure, shortened: as §1

OR52B6 (Homo sapiens) = target: T4, OR52B6 (Homo sapiens) (UniProt Q8NGF0)
T4 sequence (whole entry): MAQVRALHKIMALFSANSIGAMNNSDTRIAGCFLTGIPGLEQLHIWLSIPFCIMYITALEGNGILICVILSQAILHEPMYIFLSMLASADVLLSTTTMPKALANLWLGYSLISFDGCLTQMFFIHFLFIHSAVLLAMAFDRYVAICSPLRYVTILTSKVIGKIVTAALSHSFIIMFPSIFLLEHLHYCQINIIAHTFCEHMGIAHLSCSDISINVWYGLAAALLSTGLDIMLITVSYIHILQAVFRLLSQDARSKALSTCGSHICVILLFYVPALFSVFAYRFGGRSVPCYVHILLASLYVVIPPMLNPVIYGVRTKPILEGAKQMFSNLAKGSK
Procedure, shortened: as §1

OR52D1 (Homo sapiens) = target: T5, OR52D1 (Homo sapiens) (UniProt Q9H346)
T5 sequence (whole entry): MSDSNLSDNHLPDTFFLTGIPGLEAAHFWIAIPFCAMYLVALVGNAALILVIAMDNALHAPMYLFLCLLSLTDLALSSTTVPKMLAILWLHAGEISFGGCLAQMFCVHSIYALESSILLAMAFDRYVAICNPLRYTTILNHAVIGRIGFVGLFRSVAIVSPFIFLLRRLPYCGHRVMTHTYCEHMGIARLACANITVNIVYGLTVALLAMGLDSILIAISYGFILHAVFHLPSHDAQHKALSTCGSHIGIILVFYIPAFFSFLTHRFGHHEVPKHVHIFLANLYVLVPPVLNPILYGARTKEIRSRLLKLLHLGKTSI
Procedure, shortened: as §1

OR52E2 (Homo sapiens) = OR52E2 (Homo sapiens) (UniProt Q8NGJ4)
OR52E2 (Homo sapiens), sequence (Q8NGJ4 whole entry): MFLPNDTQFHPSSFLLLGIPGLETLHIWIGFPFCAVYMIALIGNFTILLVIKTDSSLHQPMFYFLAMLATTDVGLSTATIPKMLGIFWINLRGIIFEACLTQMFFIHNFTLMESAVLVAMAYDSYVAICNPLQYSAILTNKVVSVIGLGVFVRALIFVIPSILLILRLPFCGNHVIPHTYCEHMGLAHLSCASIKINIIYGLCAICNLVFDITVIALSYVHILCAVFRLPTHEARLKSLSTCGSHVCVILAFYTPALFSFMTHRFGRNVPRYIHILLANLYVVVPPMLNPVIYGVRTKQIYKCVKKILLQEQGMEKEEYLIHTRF
Procedure, shortened: as §1

OR52E4 (Homo sapiens) = OR52E4 (Homo sapiens) (UniProt Q8NGH9)
OR52E4 (Homo sapiens), sequence (Q8NGH9 whole entry): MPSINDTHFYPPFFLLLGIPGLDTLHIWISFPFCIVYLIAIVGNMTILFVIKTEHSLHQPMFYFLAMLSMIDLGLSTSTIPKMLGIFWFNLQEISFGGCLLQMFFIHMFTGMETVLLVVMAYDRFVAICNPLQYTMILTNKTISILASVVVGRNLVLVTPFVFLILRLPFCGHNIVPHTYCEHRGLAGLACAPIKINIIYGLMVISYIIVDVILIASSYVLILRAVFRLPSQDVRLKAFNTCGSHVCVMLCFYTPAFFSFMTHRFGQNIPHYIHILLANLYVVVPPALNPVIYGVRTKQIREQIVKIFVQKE
Procedure, shortened: as §1

OR52E5 (Homo sapiens) = OR52E5 (Homo sapiens) (UniProt Q8NH55)
OR52E5 (Homo sapiens), sequence (Q8NH55 whole entry): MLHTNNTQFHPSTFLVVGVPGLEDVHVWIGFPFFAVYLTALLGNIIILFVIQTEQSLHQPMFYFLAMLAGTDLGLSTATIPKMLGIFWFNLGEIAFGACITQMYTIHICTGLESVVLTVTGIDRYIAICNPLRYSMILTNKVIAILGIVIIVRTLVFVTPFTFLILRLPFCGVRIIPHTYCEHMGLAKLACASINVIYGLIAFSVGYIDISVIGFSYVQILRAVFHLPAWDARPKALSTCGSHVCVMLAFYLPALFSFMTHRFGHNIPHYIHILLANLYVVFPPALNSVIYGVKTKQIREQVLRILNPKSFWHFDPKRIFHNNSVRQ
Procedure, shortened: as §1

OR52E6 (Homo sapiens) = OR52E6 (Homo sapiens) (UniProt Q96RD3)
OR52E6 (Homo sapiens), sequence (Q96RD3 whole entry): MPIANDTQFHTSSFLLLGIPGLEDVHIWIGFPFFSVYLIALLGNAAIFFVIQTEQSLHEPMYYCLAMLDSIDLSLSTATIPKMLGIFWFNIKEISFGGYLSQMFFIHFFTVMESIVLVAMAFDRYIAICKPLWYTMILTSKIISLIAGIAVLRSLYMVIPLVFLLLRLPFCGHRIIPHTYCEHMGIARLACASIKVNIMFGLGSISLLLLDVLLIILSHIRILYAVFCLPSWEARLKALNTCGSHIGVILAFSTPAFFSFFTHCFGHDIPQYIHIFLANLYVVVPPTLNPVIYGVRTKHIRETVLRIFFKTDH
Procedure, shortened: as §1

OR52I1 (Homo sapiens) = target: T6, OR52I1 (Homo sapiens) (UniProt Q8NGK6)
T6 sequence (whole entry): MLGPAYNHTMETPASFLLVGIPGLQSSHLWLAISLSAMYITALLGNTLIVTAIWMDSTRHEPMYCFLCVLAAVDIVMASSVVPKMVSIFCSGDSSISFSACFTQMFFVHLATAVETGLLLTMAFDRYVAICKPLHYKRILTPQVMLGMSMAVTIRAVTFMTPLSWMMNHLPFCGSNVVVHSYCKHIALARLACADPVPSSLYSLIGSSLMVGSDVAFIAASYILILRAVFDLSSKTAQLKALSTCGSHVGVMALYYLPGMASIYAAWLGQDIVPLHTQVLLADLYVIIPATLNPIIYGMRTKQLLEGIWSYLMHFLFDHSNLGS
Procedure, shortened: as §1

OR52I2 (Homo sapiens) = target: T7, OR52I2 (Homo sapiens) (UniProt Q8NH67)
T7 sequence (whole entry): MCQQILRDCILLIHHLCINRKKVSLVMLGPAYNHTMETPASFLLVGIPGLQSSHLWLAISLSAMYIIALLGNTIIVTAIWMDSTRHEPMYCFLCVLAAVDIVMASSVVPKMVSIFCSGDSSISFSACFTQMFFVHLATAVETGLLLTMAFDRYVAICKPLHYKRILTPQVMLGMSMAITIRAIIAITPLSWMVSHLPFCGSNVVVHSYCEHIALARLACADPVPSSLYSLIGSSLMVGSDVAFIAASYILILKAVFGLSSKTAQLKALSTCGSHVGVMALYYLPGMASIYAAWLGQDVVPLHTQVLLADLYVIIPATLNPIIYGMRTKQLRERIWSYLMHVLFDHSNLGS
Procedure, shortened: as §1

OR52J3 (Homo sapiens) = OR52J3 (Homo sapiens) (UniProt Q8NH60)
OR52J3 (Homo sapiens), sequence (Q8NH60 whole entry): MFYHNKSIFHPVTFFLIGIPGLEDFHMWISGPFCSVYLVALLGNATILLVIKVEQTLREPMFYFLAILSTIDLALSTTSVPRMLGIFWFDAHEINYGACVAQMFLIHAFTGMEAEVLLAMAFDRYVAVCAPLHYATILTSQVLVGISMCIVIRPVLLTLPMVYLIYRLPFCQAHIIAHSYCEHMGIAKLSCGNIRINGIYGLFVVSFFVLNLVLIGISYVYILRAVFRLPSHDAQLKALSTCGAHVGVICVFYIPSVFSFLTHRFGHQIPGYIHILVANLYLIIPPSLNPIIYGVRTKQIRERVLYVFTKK
Procedure, shortened: as §1

OR52K1 (Homo sapiens) = target: T8, OR52K1 (Homo sapiens) (UniProt Q8NGK4)
T8 sequence (whole entry): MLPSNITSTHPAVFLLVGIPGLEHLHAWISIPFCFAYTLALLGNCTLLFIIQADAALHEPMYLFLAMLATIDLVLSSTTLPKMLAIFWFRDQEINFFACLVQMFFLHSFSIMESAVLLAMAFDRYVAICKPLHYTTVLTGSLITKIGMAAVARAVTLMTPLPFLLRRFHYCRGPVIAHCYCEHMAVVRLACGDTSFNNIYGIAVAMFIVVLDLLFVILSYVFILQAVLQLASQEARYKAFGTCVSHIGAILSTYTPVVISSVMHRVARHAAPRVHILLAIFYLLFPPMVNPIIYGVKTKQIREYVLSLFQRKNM
Procedure, shortened: as §1

OR52K2 (Homo sapiens) = target: T9, OR52K2 (Homo sapiens) (UniProt Q8NGK3)
T9 sequence (whole entry): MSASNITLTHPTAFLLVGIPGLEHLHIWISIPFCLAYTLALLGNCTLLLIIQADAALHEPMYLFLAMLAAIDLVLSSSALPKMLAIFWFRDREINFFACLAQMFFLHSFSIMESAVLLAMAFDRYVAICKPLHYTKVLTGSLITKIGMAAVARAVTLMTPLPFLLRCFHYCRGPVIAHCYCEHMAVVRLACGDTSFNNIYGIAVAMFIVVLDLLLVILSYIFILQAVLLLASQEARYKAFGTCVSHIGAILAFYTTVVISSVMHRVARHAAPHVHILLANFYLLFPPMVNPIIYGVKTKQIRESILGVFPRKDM
Procedure, shortened: as §1

OR52L1 (Homo sapiens) [1] = target: T10, OR52L1 (Homo sapiens) (UniProt Q8NGH7)
T10 sequence (whole entry): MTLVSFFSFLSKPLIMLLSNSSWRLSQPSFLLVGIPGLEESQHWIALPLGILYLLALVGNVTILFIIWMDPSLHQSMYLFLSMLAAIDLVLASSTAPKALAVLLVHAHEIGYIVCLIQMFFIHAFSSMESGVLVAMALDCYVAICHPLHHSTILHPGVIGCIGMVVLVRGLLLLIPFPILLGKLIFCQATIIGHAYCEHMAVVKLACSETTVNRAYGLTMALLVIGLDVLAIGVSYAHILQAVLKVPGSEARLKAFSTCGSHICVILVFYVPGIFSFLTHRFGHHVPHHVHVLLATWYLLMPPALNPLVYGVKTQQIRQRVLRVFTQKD
Procedure, shortened: as §1

OR52M1 (Homo sapiens) = target: T11, OR52M1 (Homo sapiens) (UniProt Q8NGK5)
T11 sequence (whole entry): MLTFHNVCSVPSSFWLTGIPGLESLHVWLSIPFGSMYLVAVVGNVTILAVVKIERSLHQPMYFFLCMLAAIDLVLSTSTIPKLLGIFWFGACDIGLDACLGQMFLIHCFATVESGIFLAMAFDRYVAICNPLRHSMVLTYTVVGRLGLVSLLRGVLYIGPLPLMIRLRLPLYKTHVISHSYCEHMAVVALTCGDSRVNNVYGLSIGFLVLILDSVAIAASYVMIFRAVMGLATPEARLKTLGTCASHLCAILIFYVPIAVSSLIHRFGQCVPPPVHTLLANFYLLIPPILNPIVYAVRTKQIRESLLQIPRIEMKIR
Procedure, shortened: as §1

OR52N1 (Homo sapiens) = target: T12, OR52N1 (Homo sapiens) (UniProt Q8NH53)
T12 sequence (whole entry): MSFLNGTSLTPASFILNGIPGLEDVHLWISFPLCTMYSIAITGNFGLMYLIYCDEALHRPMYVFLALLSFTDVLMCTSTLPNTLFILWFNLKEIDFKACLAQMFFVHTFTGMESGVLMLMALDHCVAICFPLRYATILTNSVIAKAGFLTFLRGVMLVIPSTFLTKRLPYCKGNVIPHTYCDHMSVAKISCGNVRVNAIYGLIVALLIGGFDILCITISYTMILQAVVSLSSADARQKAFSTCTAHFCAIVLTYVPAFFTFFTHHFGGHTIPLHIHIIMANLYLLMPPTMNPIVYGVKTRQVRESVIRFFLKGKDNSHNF
Procedure, shortened: as §1

OR52N2 (Homo sapiens) = target: T13, OR52N2 (Homo sapiens) (UniProt Q8NGI0)
T13 sequence (whole entry): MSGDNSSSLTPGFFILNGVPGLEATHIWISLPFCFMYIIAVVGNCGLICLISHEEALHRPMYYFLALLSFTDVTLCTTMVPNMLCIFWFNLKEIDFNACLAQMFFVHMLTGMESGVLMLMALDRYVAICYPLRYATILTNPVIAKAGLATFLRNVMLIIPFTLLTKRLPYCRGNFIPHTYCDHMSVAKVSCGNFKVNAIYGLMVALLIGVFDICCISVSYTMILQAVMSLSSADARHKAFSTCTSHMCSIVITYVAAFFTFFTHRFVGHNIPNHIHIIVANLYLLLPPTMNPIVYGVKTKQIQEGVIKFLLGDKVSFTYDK
Procedure, shortened: as §1

OR52E1 (Homo sapiens) = OR52E1 (Homo sapiens) (UniProt Q8NGJ3)
OR52E1 (Homo sapiens), sequence (Q8NGJ3 whole entry): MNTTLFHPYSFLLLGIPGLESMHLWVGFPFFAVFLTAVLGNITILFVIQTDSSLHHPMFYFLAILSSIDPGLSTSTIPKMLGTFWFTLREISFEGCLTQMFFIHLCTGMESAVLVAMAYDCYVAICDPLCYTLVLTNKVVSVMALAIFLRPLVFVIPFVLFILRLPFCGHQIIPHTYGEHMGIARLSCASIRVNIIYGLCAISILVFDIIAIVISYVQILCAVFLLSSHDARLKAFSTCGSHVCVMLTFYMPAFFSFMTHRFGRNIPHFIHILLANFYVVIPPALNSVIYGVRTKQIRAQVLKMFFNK
Procedure, shortened: as §1

OR52L1 (Homo sapiens) [2] = target: T14, OR52L1 (Homo sapiens) (UniProt Q8NGH7); remark: listed apart in the source
T14 sequence (whole entry): T10 sequence (whole entry) with C140R, C161R, K183T, W297R
Procedure, shortened: as §1

Measured: odorant receptor agonist call

CCCCCC(S)C(C)CO (configuration not stated)
not listed: OR52E1 (Homo sapiens) | OR52L1 (Homo sapiens) [2]
inactive: all other assays above

CC1CCCCCCCCCCCCC(=O)C1 (configuration not stated)
not listed: OR52L1 (Homo sapiens) [2]
inactive: all other assays above

Cc1cnc(C)c(C)n1
not listed: OR52E5 (Homo sapiens) | OR52L1 (Homo sapiens) [1]
inactive: all other assays above

CC(=O)CCC=C(C)C
active: OR52D1 (Homo sapiens)

CC(C)=CCCC(C)=CCO
inactive: OR52D1 (Homo sapiens)

CCC1OC(=O)C(O)=C1C (configuration not stated)
not listed: OR52E5 (Homo sapiens) | OR52L1 (Homo sapiens) [1]
inactive: all other assays above

CCCCCCCCC(C)=O
active: OR52D1 (Homo sapiens)

Cc1ccc(C(C)C)c(O)c1
inactive: OR52D1 (Homo sapiens)

CCCCCCCCCC(=O)[O-].[H+]
inactive: OR52D1 (Homo sapiens)

CC(CO)CS (configuration not stated)
not listed: OR52E1 (Homo sapiens) | OR52L1 (Homo sapiens) [2]
inactive: all other assays above

CCCCCC1CCCC(=O)O1 (configuration not stated)
active: OR52D1 (Homo sapiens) | OR52K1 (Homo sapiens) | OR52L1 (Homo sapiens) [1] | OR52M1 (Homo sapiens)
not listed: OR52E1 (Homo sapiens) | OR52L1 (Homo sapiens) [2]
inactive: all other assays above

CCC(S)C(C)CO (configuration not stated)
not listed: OR52E1 (Homo sapiens) | OR52L1 (Homo sapiens) [2]
inactive: all other assays above

CC=Cc1ccc(OC)cc1
active: OR52D1 (Homo sapiens)

CCCCCCC=CCCC=O
not listed: OR52L1 (Homo sapiens) [2]
inactive: all other assays above
